Measurements as given in ChEMBL document CHEMBL3112482, “Nonclassical antifolates, part 5. Benzodiazepine analogs as a new class of DHFR inhibitors: synthesis, antitumor testing and molecular modeling study” (Eur J Med Chem, 2014).

Key:
NCI-H23 = assay: Growth inhibition of human NCI-H23 cells at 10 uM after 48 hrs; assay type: functional; conditions: NCI-H23, 48 h, read-out: GI
Outline: (§1)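 Single-dose primary screen in the NCI 60 human tumour cell line panel, run at the NCI facility. The panel covers nine subpanels: leukaemia, non-small cell lung, colon, CNS, melanoma, ovarian, renal, prostate and breast. Read-out was percent growth of treated cells, shown as a mean graph and reported as percent growth inhibition.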

SK-OV-3 = assay: Growth inhibition of human SKOV3 cells at 10 uM after 48 hrs; assay type: functional; conditions: SK-OV-3, 48 h, read-out: GI
Outline: (§2)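 NCI 60-cell-line disease-oriented human tumor panel, single-dose primary screen at 10 µM. Data given as mean-graph percent growth of treated cells, reported as percent growth inhibition (GI %).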

NCI-H322M = assay: Growth inhibition of human NCI-H322M cells at 10 uM after 48 hrs; assay type: functional; conditions: read-out: GI; outline: as §1
MDA-MB-231 = assay: Growth inhibition of human MDA-MB-231 cells at 10 uM after 48 hrs; assay type: functional; conditions: MDA-MB-231, 48 h, read-out: GI; outline: as §1
[1] = Growth inhibition of human NCI-ADR-RES cells at 10 uM after 48 hrs; assay type: functional; conditions: read-out: GI; outline: as §1
T47D = assay: Growth inhibition of human T47D cells at 10 uM after 48 hrs; assay type: functional; conditions: read-out: GI; outline: as §2
[2] = Growth inhibition of human EKVX cells at 10 uM after 48 hrs; assay type: functional; conditions: read-out: GI; outline: as §1
MOLT-4 = assay: Growth inhibition of human MOLT4 cells at 10 uM after 48 hrs; assay type: functional; conditions: MOLT-4, 48 h, read-out: GI; outline: as §1
[3] = Growth inhibition of human OVCAR4 cells at 10 uM after 48 hrs; assay type: functional; conditions: OVCAR-4, 48 h, read-out: GI; outline: as §1
HCT-15 = assay: Growth inhibition of human HCT15 cells at 10 uM after 48 hrs; assay type: functional; conditions: HCT-15, 48 h, read-out: GI; outline: as §1
SNB-19 = assay: Growth inhibition of human SNB19 cells at 10 uM after 48 hrs; assay type: functional; conditions: SNB-19, 48 h, read-out: GI; outline: as §2
[4] = Growth inhibition of human SF539 cells at 10 uM after 48 hrs; assay type: functional; conditions: SF-539, 48 h, read-out: GI; outline: as §2
UACC-62 = assay: Growth inhibition of human UACC62 cells at 10 uM after 48 hrs; assay type: functional; conditions: UACC-62, 48 h, read-out: GI; outline: as §2
Dihydrofolate reductase = target: T1, Dihydrofolate reductase (Bos taurus, UniProt P00376); assay: Inhibition of bovine liver DHFR measured for every 1 min of 10 mins
T1 sequence (P00376 whole entry): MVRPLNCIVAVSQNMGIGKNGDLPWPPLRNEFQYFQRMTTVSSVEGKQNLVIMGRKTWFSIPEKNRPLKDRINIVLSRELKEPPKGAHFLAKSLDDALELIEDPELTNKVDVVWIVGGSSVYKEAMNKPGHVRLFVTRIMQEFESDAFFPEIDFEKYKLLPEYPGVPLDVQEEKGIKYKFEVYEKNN

A549 = assay: Growth inhibition of human A549 cells at 10 uM after 48 hrs; assay type: functional; conditions: A549, 48 h, read-out: GI; outline: as §1
[5] = Growth inhibition of human Hs 578T cells at 10 uM after 48 hrs; assay type: functional; conditions: read-out: GI; outline: as §1
A498 = assay: Growth inhibition of human A498 cells at 10 uM after 48 hrs; assay type: functional; conditions: A498, 48 h, read-out: GI; outline: as §1
HL-60(TB) = assay: Growth inhibition of human HL-60(TB) cells at 10 uM after 48 hrs; assay type: functional; conditions: HL-60, 48 h, read-out: GI
Outline: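 NCI 60-cell-line human tumour panel covering nine subpanels (leukaemia, non-small cell lung, colon, CNS, melanoma, ovarian, renal, prostate, breast), run at the NCI facility. Primary screen tested a single dose of each compound. Read-out was percent growth of treated cells versus untreated cells, reported from the mean graph as percentage growth inhibition.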

PC-3 = assay: Growth inhibition of human PC3 cells at 10 uM after 48 hrs; assay type: functional; conditions: PC-3, 48 h, read-out: GI; outline: as §1
SR = assay: Growth inhibition of human SR cells at 10 uM after 48 hrs; assay type: functional; conditions: read-out: GI; outline: as §2
[6] = Growth inhibition of human OVCAR5 cells at 10 uM after 48 hrs; assay type: functional; conditions: OVCAR-5, 48 h, read-out: GI; outline: as §1
SNB-75 = assay: Growth inhibition of human SNB75 cells at 10 uM after 48 hrs; assay type: functional; conditions: SNB-75, 48 h, read-out: GI; outline: as §2
K562 = assay: Growth inhibition of human K562 cells at 10 uM after 48 hrs; assay type: functional; conditions: K562, 48 h, read-out: GI; outline: as §1
M14 = assay: Growth inhibition of human M14 cells at 10 uM after 48 hrs; assay type: functional; conditions: M14, 48 h, read-out: GI; outline: as §1
SF-268 = assay: Growth inhibition of human SF268 cells at 10 uM after 48 hrs; assay type: functional; conditions: SF-268, 48 h, read-out: GI; outline: as §2
[7] = Growth inhibition of human UO31 cells at 10 uM after 48 hrs; assay type: functional; conditions: UO-31, 48 h, read-out: GI; outline: as §2
[8] = Growth inhibition of human UACC257 cells at 10 uM after 48 hrs; assay type: functional; conditions: UACC-257, 48 h, read-out: GI; outline: as §2
[9] = Growth inhibition of human HOP92 cells at 10 uM after 48 hrs; assay type: functional; conditions: HOP-92, 48 h, read-out: GI; outline: as §1
SK-MEL-28 = assay: Growth inhibition of human SK-MEL-28 cells at 10 uM after 48 hrs; assay type: functional; conditions: SK-MEL-28, 48 h, read-out: GI; outline: as §2
NCI-H460 = assay: Growth inhibition of human NCI-H460 cells at 10 uM after 48 hrs; assay type: functional; conditions: NCI-H460, 48 h, read-out: GI; outline: as §1
IGROV-1 = assay: Growth inhibition of human IGROV1 cells at 10 uM after 48 hrs; assay type: functional; conditions: IGROV-1, 48 h, read-out: GI; outline: as §1
[10] = Growth inhibition of human HCC2998 cells at 10 uM after 48 hrs; assay type: functional; conditions: HCC 2998, 48 h, read-out: GI; outline: as §1
SK-MEL-5 = assay: Growth inhibition of human SK-MEL-5 cells at 10 uM after 48 hrs; assay type: functional; conditions: SK-MEL-5, 48 h, read-out: GI; outline: as §2
SW-620 = assay: Growth inhibition of human SW620 cells at 10 uM after 48 hrs; assay type: functional; conditions: SW-620, 48 h, read-out: GI; outline: as §2
OVCAR-3 = assay: Growth inhibition of human OVCAR3 cells at 10 uM after 48 hrs; assay type: functional; conditions: OVCAR-3, 48 h, read-out: GI; outline: as §1
TK-10 = assay: Growth inhibition of human TK10 cells at 10 uM after 48 hrs; assay type: functional; conditions: TK-10, 48 h, read-out: GI; outline: as §2
MCF7 = assay: Growth inhibition of human MCF7 cells at 10 uM after 48 hrs; assay type: functional; conditions: MCF7, 48 h, read-out: GI; outline: as §1

| SMILES | inhibition of growth at 10 µM (NCI-H23) [%] | inhibition of growth at 10 µM (SK-OV-3) [%] | inhibition of growth at 10 µM (NCI-H322M) [%] | inhibition of growth at 10 µM (MDA-MB-231) [%] | inhibition of growth at 10 µM [1] [%] | inhibition of growth at 10 µM (T47D) [%] | inhibition of growth at 10 µM [2] [%] | inhibition of growth at 10 µM (MOLT-4) [%] | inhibition of growth at 10 µM [3] [%] | inhibition of growth at 10 µM (HCT-15) [%] | inhibition of growth at 10 µM (SNB-19) [%] | inhibition of growth at 10 µM [4] [%] | inhibition of growth at 10 µM (UACC-62) [%] | inhibition of growth at 10 µM (A549) [%] | inhibition of growth at 10 µM [5] [%] | inhibition of growth at 10 µM (A498) [%] | inhibition of growth at 10 µM (HL-60(TB)) [%] | inhibition of growth at 10 µM (PC-3) [%] | inhibition of growth at 10 µM (SR) [%] | inhibition of growth at 10 µM [6] [%] | other results |
| --- | --- | --- | --- | --- | --- | --- | --- | --- | --- | --- | --- | --- | --- | --- | --- | --- | --- | --- | --- | --- | --- |
| COc1ccc(/C=C2\CCCc3c2nc(N)nc3-c2ccc(OC)cc2)cc1 | < 30 | < 30 | < 30 | < 30 | < 30 | < 30 | < 30 | < 30 | < 30 | < 30 | < 30 | < 30 | 32.1 | < 30 | < 30 | < 30 | 32.2 | < 30 | < 30 | < 30 | IC50 (Dihydrofolate reductase): 18 µM; inhibition of growth at 10 µM (SNB-75): < 30%; inhibition of growth at 10 µM (K562): < 30%; inhibition of growth at 10 µM (M14): < 30%; inhibition of growth at 10 µM (SF-268): < 30%; inhibition of growth at 10 µM [7]: < 30%; inhibition of growth at 10 µM [8]: < 30%; inhibition of growth at 10 µM [9]: 31.4%; inhibition of growth at 10 µM (SK-MEL-28): < 30%; inhibition of growth at 10 µM (NCI-H460): < 30%; inhibition of growth at 10 µM (IGROV-1): < 30%; inhibition of growth at 10 µM [10]: < 30%; inhibition of growth at 10 µM (SK-MEL-5): 43.8%; inhibition of growth at 10 µM (SW-620): < 30%; inhibition of growth at 10 µM (OVCAR-3): < 30%; inhibition of growth at 10 µM (TK-10): < 30%; inhibition of growth at 10 µM (MCF7): < 30% |
| Cc1nc2c(c(-c3ccc(Br)cc3)n1)CCC/C2=C\c1ccc(Br)cc1 | < 30 | < 30 | < 30 | < 30 | < 30 | < 30 | < 30 | < 30 | < 30 | < 30 | < 30 | < 30 | < 30 | < 30 | < 30 | < 30 | < 30 | < 30 | < 30 | < 30 | inhibition of growth at 10 µM (SNB-75): < 30%; inhibition of growth at 10 µM (K562): < 30%; inhibition of growth at 10 µM (M14): < 30%; inhibition of growth at 10 µM (SF-268): < 30%; inhibition of growth at 10 µM [7]: < 30%; inhibition of growth at 10 µM [8]: < 30%; inhibition of growth at 10 µM [9]: < 30%; inhibition of growth at 10 µM (SK-MEL-28): < 30%; inhibition of growth at 10 µM (NCI-H460): < 30%; inhibition of growth at 10 µM (IGROV-1): < 30%; inhibition of growth at 10 µM [10]: < 30%; inhibition of growth at 10 µM (SK-MEL-5): < 30%; inhibition of growth at 10 µM (SW-620): < 30%; inhibition of growth at 10 µM (OVCAR-3): < 30%; inhibition of growth at 10 µM (TK-10): < 30%; inhibition of growth at 10 µM (MCF7): 56.7% |
